# Reference: article PMC6980386 (Traffic (Copenhagen, Denmark), 2019)
# Key:
# FL huCD4 P20A = FL huCD4 P20A (Homo sapiens, UniProt P01730, P20A); assay: CADA down-modulation of cellular huCD4; format: cell-based
# In short: (§1)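 HEK293T cells, seeded overnight in DMEM with 10% serum, 1 mM sodium pyruvate and 0.075% NaHCO₃, were lipofected with full-length human CD4 (WT or mutant). Test compound in DMSO was added 6 h post-transfection as 1:5 serial dilutions (50–0.016 μM) for 48 h. Surface CD4 was stained with FITC/APC anti-CD4 (SK3) and read by flow cytometry. IC50 is 50% of the untreated signal, from four-parameter fits of ≥3 replicate experiments. FC is mutant/WT mean IC50.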
# huCD4_1–32-YFP L19A = huCD4_1–32-YFP L19A (Homo sapiens, UniProt P01730, L19A); assay: CADA inhibition of huCD4_1–32-YFP secretion; format: cell-based
# In short: (§2)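 HEK293T cells were grown in DMEM with 10% FBS and 10 mM HEPES, seeded and left to adhere overnight, then transiently transfected with plasmid by Lipofectamine. Test compound was added 6 h after transfection as a 1:5 serial dilution (50 to 0.016 μM) for 48 h. Secreted YFP in the supernatant was captured on GFP-Trap magnetic beads for 1 h, washed with PBS and measured by flow cytometry. IC50 is the concentration that halves the signal relative to the untreated control, taken from a four-parameter fit of at least three replicate experiments. FC is the mutant mean IC50 divided by the WT mean IC50.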
# huCD4_1–32-YFP L18A = huCD4_1–32-YFP L18A (Homo sapiens, UniProt P01730, L18A); assay: CADA inhibition of huCD4_1–32-YFP secretion; format: cell-based
# In short: as §2
# FL huCD4 H9A = FL huCD4 H9A (Homo sapiens, UniProt P01730, H9A); assay: CADA down-modulation of cellular huCD4; format: cell-based
# In short: as §1
# [1] = molecular target: truncated huCD4 D1D2 K26A (Homo sapiens, UniProt P01730, K26A); assay: Cell-free in vitro translation and translocation; format: biochemical
# In short: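 Proteinase K protection 30 min on ice, quenched with PMSF. Pellets washed in low-salt buffer (HEPES pH 7.6), then SDS-PAGE and phosphor imaging. Translocation normalised to untreated WT. Two to five independent experiments; Welch's t test.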
# [2] = molecular target: truncated huCD4 D1D2 Q15A (Homo sapiens, UniProt P01730, Q15A); assay: Cell-free in vitro translation and translocation; format: biochemical
# In short: (§3)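 Truncated huCD4 D1D2 (lacking glycosylation sites and membrane anchor) was made by PCR and transcribed with T7. Proteinase K protection ran 30 min on ice and was quenched with PMSF. Products were separated by SDS-PAGE and imaged by phosphor imaging. The SP-cleaved band was normalised to the matching control. Data are from 2–5 independent experiments, compared with WT by Welch t test.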
# huCD4_1–32-YFP Q15A;P20A = huCD4_1–32-YFP Q15A;P20A (Homo sapiens, UniProt P01730, P20A/Q15A); assay: CADA inhibition of huCD4_1–32-YFP secretion; format: cell-based; settings: HEK293T, 48h
# In short: as §2
# huCD4_1–32-YFP L14A = huCD4_1–32-YFP L14A (Homo sapiens, UniProt P01730, L14A); assay: CADA inhibition of huCD4_1–32-YFP secretion; format: cell-based
# In short: as §2
# huCD4_1–32-YFP G25A = huCD4_1–32-YFP G25A (Homo sapiens, UniProt P01730, G25A); assay: CADA inhibition of huCD4_1–32-YFP secretion; format: cell-based
# In short: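 HEK293T cells were lipofected with human CD4 residues 1–32 fused to the N-terminus of YFP (secreted, no membrane anchor). Test compound was added 6 h post-transfection as 1:5 serial dilutions (50–0.016 μM) for 48 h. Supernatant was captured on GFP-Trap magnetic beads for 1 h, washed in PBS, and YFP was read by flow cytometry. IC50 is 50% of the untreated control, from four-parameter fits of ≥3 replicate experiments. FC is mutant/WT mean IC50.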
# [3] = molecular target: truncated huCD4 D1D2 L16A (Homo sapiens, UniProt P01730, L16A); assay: Cell-free in vitro translation and translocation; format: biochemical; settings: 15 μM CADA
# In short: as §3
# huCD4_1–32-YFP H9A = huCD4_1–32-YFP H9A (Homo sapiens, UniProt P01730, H9A); assay: CADA inhibition of huCD4_1–32-YFP secretion; format: cell-based
# In short: as §2
# bovine pre-prolactin = settings: cited from earlier work
# [4] = molecular target: truncated huCD4 D1D2 P20A (Homo sapiens, UniProt P01730, P20A); assay: Cell-free in vitro translation and translocation; format: biochemical
# In short: as §3
# FL huCD4 Q15A;P20A = FL huCD4 Q15A;P20A (Homo sapiens, UniProt P01730, P20A/Q15A); assay: CADA down-modulation of cellular huCD4; format: cell-based; settings: HEK293T, 48h
# In short: as §1
# FL huCD4 N2A = FL huCD4 N2A (Homo sapiens, UniProt P01730, N2A); assay: CADA down-modulation of cellular huCD4; format: cell-based
# In short: as §1
# huCD4_1–32-YFP R8A = huCD4_1–32-YFP R8A (Homo sapiens, UniProt P01730, R8A); assay: CADA inhibition of huCD4_1–32-YFP secretion; format: cell-based; settings: read-out: Secreted YFP IC50 (μM) Mean, HEK293T, CADA 48h
# In short: as §2
# huCD4_1–32-YFP L12A = huCD4_1–32-YFP L12A (Homo sapiens, UniProt P01730, L12A); assay: CADA inhibition of huCD4_1–32-YFP secretion; format: cell-based
# In short: as §2
# FL huCD4 K27E = FL huCD4 K27E (Homo sapiens, UniProt P01730, K27E); assay: CADA down-modulation of cellular huCD4; format: cell-based; settings: HEK293T, 48h
# In short: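 Transient transfection of HEK293T cells (Lipofectamine), seeded the night before. Test compound added 6 h post-transfection as a serial 1:5 dilution from 50 to 0.016 μM, then 48 h culture. Surface CD4 stained with FITC- or APC-labelled anti-human CD4 (clone SK3) and read by flow cytometry. IC50 is the concentration reducing signal to 50% of untreated control, interpolated from four-parameter curves (≥3 replicate experiments; 95% CI).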
# FL huCD4 L10A;L18A = FL huCD4 L10A;L18A (Homo sapiens, UniProt P01730, L10A/L18A); assay: CADA down-modulation of cellular huCD4; format: cell-based; settings: compared with single Leu-to-Ala mutants
# In short: as §1
# huCD4_1–32-YFP K27A = assay: CADA inhibition of huCD4_1–32-YFP secretion; format: cell-based, human
# In short: as §2
# [5] = + less, − more sensitive to CADA
# [6] = read-out: Cellular huCD4 IC50 (μM) Mean, HEK293T, CADA 48h
# [7] = read-out: Secreted YFP IC50 (μM) Mean, HEK293T, CADA 48h
smiles,measurement,setting,value
"C=C1CN(S(=O)(=O)c2ccc(C)cc2)CCCN(Cc2ccccc2)CCCN(S(=O)(=O)c2ccc(C)cc2)C1 [CADA, Cyclotriazadisulfonamide]",Cellular huCD4 FC (fold change of mean IC50 relative to WT),FL huCD4 P20A; [5],+4.4
same,IC50,FL huCD4 P20A; [6],2.35 µM
same,Secreted YFP FC (fold change of mean IC50 relative to WT),huCD4_1–32-YFP L19A; [5],+3.6
same,IC50,huCD4_1–32-YFP L19A; [7],4.57 µM
same,Secreted YFP FC (fold change of mean IC50 relative to WT),huCD4_1–32-YFP L18A; [5],−1.9
same,IC50,huCD4_1–32-YFP L18A; [7],0.67 µM
same,Cellular huCD4 FC (fold change of mean IC50 relative to WT),FL huCD4 H9A; [5],+1.1
same,IC50,FL huCD4 H9A; [6],0.62 µM
same,sensitivity of translocation towards CADA compared to WT,[1]; 15 μM CADA,significantly reduced sensitivity to CADA
same,effect of CADA on co-translational translocation,[1]; increasing doses of CADA,"still responded to CADA, although to a lesser extent as compared to WT huCD4"
same,inhibitory effect of CADA on protein translocation compared to WT,[2]; 15 μM CADA,significantly reduced
same,impact of CADA on co-translational translocation,[2]; increasing doses of CADA,significantly reduced
same,sensitivity to CADA,huCD4_1–32-YFP Q15A;P20A,no longer responded to CADA
same,Secreted YFP FC (fold change of mean IC50 relative to WT),huCD4_1–32-YFP L14A; [5],−1.1
same,IC50,huCD4_1–32-YFP L14A; [7],1.12 µM
same,Secreted YFP FC (fold change of mean IC50 relative to WT),huCD4_1–32-YFP G25A; [5],−3.6
same,IC50,huCD4_1–32-YFP G25A; [7],0.35 µM
same,sensitivity of translocation towards CADA compared to WT,[3],higher sensitivity towards CADA
same,Secreted YFP FC (fold change of mean IC50 relative to WT),huCD4_1–32-YFP H9A; [5],+1.7
same,IC50,huCD4_1–32-YFP H9A; [7],2.13 µM
same,sensitivity of bovine pre-prolactin to CADA,bovine pre-prolactin,completely resistant to CADA
same,inhibitory effect of CADA on protein translocation compared to WT,[4]; 15 μM CADA,significantly reduced
same,effect of CADA on co-translational translocation,[4]; increasing doses of CADA,"still responded to CADA, although to a lesser extent as compared to WT huCD4"
same,sensitivity to CADA,FL huCD4 Q15A;P20A,no longer responded to CADA
same,Cellular huCD4 FC (fold change of mean IC50 relative to WT),FL huCD4 N2A; [5],+1.4
same,IC50,FL huCD4 N2A; [6],0.73 µM
same,IC50,huCD4_1–32-YFP R8A,> 50 µM
same,enhanced CADA sensitivity relative to WT,huCD4_1–32-YFP L12A,5 fold
same,Secreted YFP FC (fold change of mean IC50 relative to WT),huCD4_1–32-YFP L12A; [5],−5.3
same,IC50,huCD4_1–32-YFP L12A; [7],0.24 µM
same,sensitivity to CADA,FL huCD4 K27E,copied the alanine substitution phenotypes
same,sensitivity to CADA,FL huCD4 L10A;L18A,further enhanced the effect
same,Secreted YFP FC (fold change of mean IC50 relative to WT),huCD4_1–32-YFP K27A; [5],>+39
same,IC50,huCD4_1–32-YFP K27A; [7],> 50 µM
